Tests used:
[1] = biological target: T1, UDP-glucuronosyltransferase 1A3 (Homo sapiens, UniProt P35503); assay: Activity of human UGT1A3 expressed in microsomes isolated from baculovirus infected insect cell assessed as enzyme-mediated 3-(4-((6-methoxy-1-methyl-1H-benzo[d]imidazol-2-yl)methoxy)phenyl)-2-(methylthio)propanamide formation at 20 uM after 4 hrs by radio-HPLC/LC-MS/MS analysis in presence of NADPH-generating system/SAM in presence of UDPGA and UDPGA/SAM; format: ADME
T1 sequence (P35503 whole entry): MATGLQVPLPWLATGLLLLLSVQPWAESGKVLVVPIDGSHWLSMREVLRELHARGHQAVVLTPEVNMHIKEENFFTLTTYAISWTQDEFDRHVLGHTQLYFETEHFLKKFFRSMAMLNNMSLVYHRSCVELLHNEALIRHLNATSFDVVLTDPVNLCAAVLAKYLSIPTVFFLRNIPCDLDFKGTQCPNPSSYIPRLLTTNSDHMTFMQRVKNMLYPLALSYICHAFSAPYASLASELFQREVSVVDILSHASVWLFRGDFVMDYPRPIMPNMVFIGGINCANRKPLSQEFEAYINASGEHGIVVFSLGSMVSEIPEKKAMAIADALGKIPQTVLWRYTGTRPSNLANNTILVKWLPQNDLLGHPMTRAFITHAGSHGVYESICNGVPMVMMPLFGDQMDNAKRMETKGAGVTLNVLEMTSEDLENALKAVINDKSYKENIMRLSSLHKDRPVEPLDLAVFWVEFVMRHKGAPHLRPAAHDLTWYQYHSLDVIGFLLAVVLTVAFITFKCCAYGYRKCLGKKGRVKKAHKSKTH

Cytochrome P450 3A4 [2] = biological target: T2, Cytochrome P450 3A4 (Homo sapiens, UniProt P08684); assay: Activity of human CYP3A4 expressed in microsomes isolated from baculovirus infected insect cell assessed as enzyme-mediated 2-hydroxy-3-(4-((6-methoxy-1-methyl-1H-benzo[d]imidazol-2-yl)methoxy)phenyl)propanamide formation at 20 uM after 2 hrs by radio-HPLC/LC-MS/MS analysis in presence of NADPH-generating system and NADPH-generating system/SAM; format: ADME
T2 sequence (P08684 whole entry): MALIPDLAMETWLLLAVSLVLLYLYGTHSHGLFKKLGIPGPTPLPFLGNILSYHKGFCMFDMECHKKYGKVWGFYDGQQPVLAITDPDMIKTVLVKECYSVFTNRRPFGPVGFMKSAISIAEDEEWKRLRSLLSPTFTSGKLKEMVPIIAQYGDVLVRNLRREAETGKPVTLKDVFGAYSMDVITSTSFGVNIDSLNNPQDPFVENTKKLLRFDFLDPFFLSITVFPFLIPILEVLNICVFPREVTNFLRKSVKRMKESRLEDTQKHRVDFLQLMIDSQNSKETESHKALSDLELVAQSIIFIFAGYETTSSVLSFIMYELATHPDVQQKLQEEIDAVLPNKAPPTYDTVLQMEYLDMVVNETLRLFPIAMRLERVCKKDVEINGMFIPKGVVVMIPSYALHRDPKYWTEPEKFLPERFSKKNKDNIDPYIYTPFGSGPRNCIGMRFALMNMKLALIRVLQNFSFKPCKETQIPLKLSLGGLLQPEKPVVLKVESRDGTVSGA

Liver microsome = assay: Drug metabolism in Sprague-Dawley rat liver microsomes assessed as formation of 5-hydroxy-5-(4-((6-methoxy-1-methyl-1H-benzo[d]imidazol-2-yl)methoxy)benzyl)thiazolidine-2,4-dione at 20 uM after 2 hrs by radio-HPLC/LC-MS/MS analysis in presence of NADPH-generating system and NADPH-generating system/SAM; format: ADME
[3] = biological target: T3, UDP-glucuronosyltransferase 1A7 (Homo sapiens, UniProt Q9HAW7); assay: Activity of human UGT1A7 expressed in microsomes isolated from baculovirus infected insect cell assessed as enzyme-mediated 2-mercapto-3-(4-((6-methoxy-1-methyl-1H-benzo[d]imidazol-2-yl)methoxy)phenyl)propanoic acid formation at 20 uM after 4 hrs by radio-HPLC/LC-MS/MS analysis in presence of UDPGA; format: ADME
T3 sequence (Q9HAW7 whole entry): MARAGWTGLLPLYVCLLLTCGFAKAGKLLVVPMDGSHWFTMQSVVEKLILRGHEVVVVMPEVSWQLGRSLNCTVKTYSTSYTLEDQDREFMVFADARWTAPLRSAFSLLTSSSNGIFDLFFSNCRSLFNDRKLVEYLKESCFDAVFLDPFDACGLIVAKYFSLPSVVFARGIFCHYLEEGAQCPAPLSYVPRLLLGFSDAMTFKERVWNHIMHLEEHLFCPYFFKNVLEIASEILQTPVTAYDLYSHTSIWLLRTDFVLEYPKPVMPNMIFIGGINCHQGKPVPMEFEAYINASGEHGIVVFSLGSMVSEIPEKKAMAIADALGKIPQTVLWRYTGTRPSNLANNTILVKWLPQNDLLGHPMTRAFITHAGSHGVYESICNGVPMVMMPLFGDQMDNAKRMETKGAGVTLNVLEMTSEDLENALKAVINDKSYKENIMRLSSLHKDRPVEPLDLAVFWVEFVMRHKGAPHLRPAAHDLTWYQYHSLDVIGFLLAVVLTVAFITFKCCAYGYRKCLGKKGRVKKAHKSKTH

Cytochrome P450 3A4 [4] = biological target: T2, Cytochrome P450 3A4; assay: Activity of human CYP3A4 expressed in microsomes isolated from baculovirus infected insect cell assessed as enzyme-mediated 3-(4-((6-methoxy-1-methyl-1H-benzo[d]imidazol-2-yl)methoxy)phenyl)-2-(methylthio)propanamide formation at 20 uM after 2 hrs by radio-HPLC/LC-MS/MS analysis in presence of NADPH-generating system/SAM; format: ADME
Cytochrome P450 2C8 = biological target: T4, Cytochrome P450 2C8 (Homo sapiens, UniProt P10632); assay: Activity of human CYP2C8 expressed in microsomes isolated from baculovirus infected insect cell assessed as enzyme-mediated 3-(4-((6-methoxy-1-methyl-1H-benzo[d]imidazol-2-yl)methoxy)phenyl)-2-(methylsulfinyl)propanamide formation at 20 uM after 2 hrs by radio-HPLC/LC-MS/MS analysis in presence of NADPH-generating system/SAM; format: ADME
T4 sequence (P10632 whole entry): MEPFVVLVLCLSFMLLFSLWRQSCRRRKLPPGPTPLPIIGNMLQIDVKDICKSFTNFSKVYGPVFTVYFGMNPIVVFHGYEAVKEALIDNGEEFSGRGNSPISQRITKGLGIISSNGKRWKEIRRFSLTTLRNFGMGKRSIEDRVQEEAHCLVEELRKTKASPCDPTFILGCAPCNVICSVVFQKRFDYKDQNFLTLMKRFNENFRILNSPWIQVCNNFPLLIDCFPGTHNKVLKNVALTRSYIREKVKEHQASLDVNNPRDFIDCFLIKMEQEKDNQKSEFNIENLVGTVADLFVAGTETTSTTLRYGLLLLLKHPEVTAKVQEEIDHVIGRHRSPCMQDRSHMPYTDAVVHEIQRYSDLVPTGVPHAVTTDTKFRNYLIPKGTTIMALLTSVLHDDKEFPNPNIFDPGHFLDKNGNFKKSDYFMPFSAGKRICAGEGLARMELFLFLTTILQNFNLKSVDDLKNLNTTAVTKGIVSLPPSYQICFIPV

[5] = Drug metabolism in rat hepatocytes assessed as formation of 2-mercapto-3-(4-((6-methoxy-1-methyl-1H-benzo[d]imidazol-2-yl)methoxy)phenyl)propanamide at 30 uM after 3 hrs by radio-HPLC/LC-MS/MS analysis in presence of NADPH-generating system and NADPH-generating system/SAM; format: ADME, cell-based, Hepatocyte
Cytochrome P450 2C9 = Cytochrome P450 2C9 (Homo sapiens, UniProt P11712); assay: Activity of human CYP2C9 expressed in microsomes isolated from baculovirus infected insect cell assessed as enzyme-mediated (2S,3S,4S,5R,6R)-6-((1-carboxy-2-(4-((6-methoxy-1-methyl-1H-benzo[d]imidazol-2-yl)methoxy)phenyl)ethylthio)carbonylamino)-3,4,5-trihydroxytetrahydro-2H-pyran-2-carboxylic acid formation at 20 uM after 2 hrs by radio-HPLC/LC-MS/MS analysis in presence of NADPH-generating system/SAM; format: ADME
Sequence of Cytochrome P450 2C9 (P11712 whole entry): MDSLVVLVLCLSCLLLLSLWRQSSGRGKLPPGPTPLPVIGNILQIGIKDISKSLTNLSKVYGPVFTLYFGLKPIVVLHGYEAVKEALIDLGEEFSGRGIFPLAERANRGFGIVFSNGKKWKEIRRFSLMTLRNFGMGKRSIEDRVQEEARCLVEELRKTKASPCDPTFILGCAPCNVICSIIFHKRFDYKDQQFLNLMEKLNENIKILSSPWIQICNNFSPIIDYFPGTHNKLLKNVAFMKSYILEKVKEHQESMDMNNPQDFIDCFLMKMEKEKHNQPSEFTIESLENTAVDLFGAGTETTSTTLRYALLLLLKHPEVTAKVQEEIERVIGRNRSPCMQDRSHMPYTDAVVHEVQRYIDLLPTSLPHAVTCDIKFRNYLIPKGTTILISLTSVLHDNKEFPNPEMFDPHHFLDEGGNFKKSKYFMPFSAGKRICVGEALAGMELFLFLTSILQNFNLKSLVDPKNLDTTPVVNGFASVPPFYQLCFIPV

Cytochrome P450 2C19 = Cytochrome P450 2C19 (Homo sapiens, UniProt P33261); assay: Activity of human CYP2C19 expressed in microsomes isolated from baculovirus infected insect cell assessed as enzyme-mediated 2-((4-((2,4-dioxothiazolidin-5-yl)methyl)phenoxy)methyl)-1-methyl-1H-benzo[d]imidazol-6-yl hydrogen sulfate formation at 20 uM after 2 hrs by radio-HPLC/LC-MS/MS analysis; format: ADME
Sequence of Cytochrome P450 2C19 (P33261 whole entry): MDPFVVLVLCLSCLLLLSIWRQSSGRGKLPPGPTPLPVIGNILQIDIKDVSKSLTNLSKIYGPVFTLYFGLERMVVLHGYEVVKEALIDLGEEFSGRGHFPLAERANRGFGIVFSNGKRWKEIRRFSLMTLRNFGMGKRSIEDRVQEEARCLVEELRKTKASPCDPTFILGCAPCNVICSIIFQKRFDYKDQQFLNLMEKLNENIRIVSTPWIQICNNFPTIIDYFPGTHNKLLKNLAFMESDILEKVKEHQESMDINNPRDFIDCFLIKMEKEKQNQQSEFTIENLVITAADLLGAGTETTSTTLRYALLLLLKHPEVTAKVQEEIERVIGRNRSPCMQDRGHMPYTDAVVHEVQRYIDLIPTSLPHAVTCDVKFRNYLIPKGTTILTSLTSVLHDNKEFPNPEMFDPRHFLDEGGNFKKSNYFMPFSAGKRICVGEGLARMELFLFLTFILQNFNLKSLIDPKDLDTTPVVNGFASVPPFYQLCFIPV
Summary of the method: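 Baculovirus/insect-cell microsomes expressing single human CYPs, 1 mg/ml protein, with 50 mM potassium phosphate (pH 7.4) or 100 mM Tris-HCl (pH 7.5). NADPH-generating system: 2 mM NADP⁺, 20 mM glucose 6-phosphate, 2 units/ml G6PDH, 10 mM MgCl₂. [¹⁴C]rivoglitazone at 20 μM, 2 h at 37°C with shaking. Control used insect-cell control supersomes. Stopped with acetonitrile; supernatant concentrated under nitrogen; metabolites analysed by radio-HPLC, LC-MS and LC-MS/MS.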

COc1ccc2nc(COc3ccc(C[14CH]4SC(=O)NC4=O)cc3)n(C)c2c1.Cl (racemic)
Drug metabolism [1]: metabolite_not_detected | Drug metabolism (Cytochrome P450 3A4 [2]): metabolite_detected | Drug metabolism (Liver microsome): metabolite_detected | Drug metabolism [3]: metabolite_not_detected | Drug metabolism (Cytochrome P450 3A4 [4]): metabolite_not_detected | Drug metabolism (Cytochrome P450 2C8): metabolite_not_detected | Drug metabolism [5]: metabolite_not_detected | Drug metabolism (Cytochrome P450 2C9): metabolite_not_detected | Drug metabolism (Cytochrome P450 2C19): metabolite_not_detected

— ChEMBL document CHEMBL3526048, “In vitro metabolism of rivoglitazone, a novel peroxisome proliferator-activated receptor γ agonist, in rat, monkey, and human liver microsomes and freshly isolated hepatocytes” (Drug Metab Dispos, 2011)
